Measured values: ChEMBL document CHEMBL2424622, “Development of amino-pyrimidine inhibitors of c-Jun N-terminal kinase (JNK): kinase profiling guided optimization of a 1,2,3-benzotriazole lead” (Bioorg Med Chem Lett, 2013)

How the values were obtained:
[1] = biological target: SRSF protein kinase 1 (Homo sapiens) (UniProt Q96SB4); assay: Competitive binding affinity to SRPK1 (unknown origin) at 10 uM in presence of ATP relative to control
[2] = biological target: T1, Myosin light chain kinase family member 4 (Homo sapiens) (UniProt Q86YV6); assay: Competitive binding affinity to SgK085 (unknown origin) at 10 uM in presence of ATP relative to control
T1 sequence (whole entry): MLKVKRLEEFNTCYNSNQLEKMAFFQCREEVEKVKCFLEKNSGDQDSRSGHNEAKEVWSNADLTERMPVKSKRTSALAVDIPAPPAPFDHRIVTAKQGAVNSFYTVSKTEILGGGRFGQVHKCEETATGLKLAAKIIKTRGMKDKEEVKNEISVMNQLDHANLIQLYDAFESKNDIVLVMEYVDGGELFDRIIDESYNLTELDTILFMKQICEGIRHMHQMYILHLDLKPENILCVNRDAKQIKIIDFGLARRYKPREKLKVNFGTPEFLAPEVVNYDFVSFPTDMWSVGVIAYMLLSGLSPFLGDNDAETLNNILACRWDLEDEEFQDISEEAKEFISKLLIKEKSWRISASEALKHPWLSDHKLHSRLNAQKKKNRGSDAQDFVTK

[3] = biological target: Interferon-induced, double-stranded RNA-activated protein kinase (Homo sapiens, UniProt P19525); assay: Competitive binding affinity to PRKR (unknown origin) at 10 uM in presence of ATP relative to control
Chain of Interferon-induced, double-stranded RNA-activated protein kinase (P19525 whole entry): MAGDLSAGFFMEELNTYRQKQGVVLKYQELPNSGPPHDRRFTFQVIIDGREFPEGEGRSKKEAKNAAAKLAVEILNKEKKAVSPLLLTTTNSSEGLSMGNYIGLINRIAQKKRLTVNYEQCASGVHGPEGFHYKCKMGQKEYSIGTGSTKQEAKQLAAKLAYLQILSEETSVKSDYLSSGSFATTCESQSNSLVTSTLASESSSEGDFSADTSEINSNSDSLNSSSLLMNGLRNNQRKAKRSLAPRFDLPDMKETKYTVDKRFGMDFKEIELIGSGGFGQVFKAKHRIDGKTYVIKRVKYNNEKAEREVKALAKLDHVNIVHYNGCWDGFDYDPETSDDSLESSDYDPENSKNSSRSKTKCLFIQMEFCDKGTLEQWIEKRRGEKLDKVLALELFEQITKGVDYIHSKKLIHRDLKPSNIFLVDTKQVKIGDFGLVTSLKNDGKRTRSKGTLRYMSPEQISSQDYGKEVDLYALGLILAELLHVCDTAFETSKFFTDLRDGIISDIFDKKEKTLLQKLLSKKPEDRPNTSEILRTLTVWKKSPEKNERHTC

[4] = biological target: Maternal embryonic leucine zipper kinase (Homo sapiens) (UniProt Q14680); assay: Competitive binding affinity to MELK (unknown origin) at 10 uM in presence of ATP relative to control
Chain of Maternal embryonic leucine zipper kinase (Homo sapiens) (Q14680 whole entry, looked up, the tested form may be a part): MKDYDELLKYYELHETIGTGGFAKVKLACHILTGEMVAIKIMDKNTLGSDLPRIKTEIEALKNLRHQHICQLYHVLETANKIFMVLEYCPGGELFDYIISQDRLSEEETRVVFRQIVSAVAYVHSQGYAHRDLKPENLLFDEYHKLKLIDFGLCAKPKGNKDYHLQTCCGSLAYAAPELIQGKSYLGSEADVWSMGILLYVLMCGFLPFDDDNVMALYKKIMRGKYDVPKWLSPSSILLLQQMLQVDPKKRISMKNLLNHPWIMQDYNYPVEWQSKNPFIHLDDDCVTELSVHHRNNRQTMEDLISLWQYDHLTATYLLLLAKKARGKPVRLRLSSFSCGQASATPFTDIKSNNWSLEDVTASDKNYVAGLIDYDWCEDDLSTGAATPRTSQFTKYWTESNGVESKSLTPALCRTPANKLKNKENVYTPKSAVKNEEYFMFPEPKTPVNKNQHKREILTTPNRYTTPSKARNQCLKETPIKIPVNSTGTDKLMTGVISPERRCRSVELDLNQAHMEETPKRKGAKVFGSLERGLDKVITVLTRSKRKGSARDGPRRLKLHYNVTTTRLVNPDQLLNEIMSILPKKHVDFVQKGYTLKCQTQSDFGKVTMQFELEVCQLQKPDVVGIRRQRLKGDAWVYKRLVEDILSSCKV

[5] = biological target: T2, Discoidin domain-containing receptor 2 (Homo sapiens) (UniProt Q16832); assay: Competitive binding affinity to DDR2 (unknown origin) at 10 uM in presence of ATP relative to control
T2 sequence (whole entry): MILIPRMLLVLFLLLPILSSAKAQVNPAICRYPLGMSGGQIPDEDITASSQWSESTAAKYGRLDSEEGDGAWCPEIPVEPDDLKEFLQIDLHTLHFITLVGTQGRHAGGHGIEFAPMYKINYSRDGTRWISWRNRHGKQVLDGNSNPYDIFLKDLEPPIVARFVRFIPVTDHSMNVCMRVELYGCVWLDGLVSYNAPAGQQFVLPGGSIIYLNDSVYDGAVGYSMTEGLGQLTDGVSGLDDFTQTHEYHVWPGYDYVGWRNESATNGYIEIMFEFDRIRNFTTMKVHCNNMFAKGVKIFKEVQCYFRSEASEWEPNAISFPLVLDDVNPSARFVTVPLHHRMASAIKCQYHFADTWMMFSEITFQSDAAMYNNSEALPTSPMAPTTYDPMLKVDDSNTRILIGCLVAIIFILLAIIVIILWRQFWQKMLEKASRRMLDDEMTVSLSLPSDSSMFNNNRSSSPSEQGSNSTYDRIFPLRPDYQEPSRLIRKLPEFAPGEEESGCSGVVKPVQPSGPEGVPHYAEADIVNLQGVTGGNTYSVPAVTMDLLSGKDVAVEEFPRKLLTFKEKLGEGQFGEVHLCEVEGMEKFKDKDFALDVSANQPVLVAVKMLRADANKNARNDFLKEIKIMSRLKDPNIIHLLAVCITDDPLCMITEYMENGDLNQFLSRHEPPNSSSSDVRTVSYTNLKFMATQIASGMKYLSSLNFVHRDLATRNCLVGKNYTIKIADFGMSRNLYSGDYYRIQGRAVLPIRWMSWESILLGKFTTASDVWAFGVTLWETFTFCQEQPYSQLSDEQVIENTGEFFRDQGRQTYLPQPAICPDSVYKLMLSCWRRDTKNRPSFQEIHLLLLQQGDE

[6] = biological target: Dual specificity mitogen-activated protein kinase kinase 1 (Homo sapiens) (UniProt Q02750); assay: Competitive binding affinity to MEK1 (unknown origin) at 10 uM in presence of ATP relative to control
Chain of Dual specificity mitogen-activated protein kinase kinase 1 (Homo sapiens) (Q02750 whole entry): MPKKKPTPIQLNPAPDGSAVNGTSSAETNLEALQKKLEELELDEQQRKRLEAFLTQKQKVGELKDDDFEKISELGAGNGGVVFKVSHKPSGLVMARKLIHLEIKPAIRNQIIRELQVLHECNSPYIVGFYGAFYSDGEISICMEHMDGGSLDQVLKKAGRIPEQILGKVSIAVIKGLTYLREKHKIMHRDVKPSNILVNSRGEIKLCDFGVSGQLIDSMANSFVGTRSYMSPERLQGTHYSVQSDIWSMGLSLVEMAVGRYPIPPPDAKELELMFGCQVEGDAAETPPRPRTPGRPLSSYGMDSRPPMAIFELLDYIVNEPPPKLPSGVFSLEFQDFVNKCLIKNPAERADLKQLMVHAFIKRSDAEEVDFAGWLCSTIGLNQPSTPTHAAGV

[7] = biological target: T3, Receptor-interacting serine/threonine-protein kinase 1 (Homo sapiens) (UniProt Q13546); assay: Competitive binding affinity to RIPK1 (unknown origin) at 10 uM in presence of ATP relative to control
T3 sequence (whole entry): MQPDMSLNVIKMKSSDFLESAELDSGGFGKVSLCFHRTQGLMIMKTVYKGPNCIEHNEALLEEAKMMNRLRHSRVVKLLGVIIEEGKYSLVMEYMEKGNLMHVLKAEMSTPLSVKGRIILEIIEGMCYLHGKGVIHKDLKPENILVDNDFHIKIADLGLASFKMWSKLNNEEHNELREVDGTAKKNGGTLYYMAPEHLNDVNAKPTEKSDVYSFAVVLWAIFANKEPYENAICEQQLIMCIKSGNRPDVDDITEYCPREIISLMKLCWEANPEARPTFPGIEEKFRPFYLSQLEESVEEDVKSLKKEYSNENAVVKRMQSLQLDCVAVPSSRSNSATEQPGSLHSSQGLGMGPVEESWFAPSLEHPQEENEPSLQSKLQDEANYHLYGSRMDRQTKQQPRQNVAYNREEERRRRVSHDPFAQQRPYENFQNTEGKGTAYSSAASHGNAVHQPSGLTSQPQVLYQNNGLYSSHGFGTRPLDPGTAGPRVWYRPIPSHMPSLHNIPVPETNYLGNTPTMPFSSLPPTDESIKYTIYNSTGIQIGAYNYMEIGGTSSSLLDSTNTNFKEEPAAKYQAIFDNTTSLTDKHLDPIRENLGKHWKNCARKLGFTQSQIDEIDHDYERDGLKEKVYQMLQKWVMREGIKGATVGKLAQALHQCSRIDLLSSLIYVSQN

[8] = biological target: Fibroblast growth factor receptor 4 (Homo sapiens) (UniProt P22455); assay: Competitive binding affinity to FGFR4 (unknown origin) at 10 uM in presence of ATP relative to control
Chain of Fibroblast growth factor receptor 4 (Homo sapiens) (P22455 22-802 limits assumed): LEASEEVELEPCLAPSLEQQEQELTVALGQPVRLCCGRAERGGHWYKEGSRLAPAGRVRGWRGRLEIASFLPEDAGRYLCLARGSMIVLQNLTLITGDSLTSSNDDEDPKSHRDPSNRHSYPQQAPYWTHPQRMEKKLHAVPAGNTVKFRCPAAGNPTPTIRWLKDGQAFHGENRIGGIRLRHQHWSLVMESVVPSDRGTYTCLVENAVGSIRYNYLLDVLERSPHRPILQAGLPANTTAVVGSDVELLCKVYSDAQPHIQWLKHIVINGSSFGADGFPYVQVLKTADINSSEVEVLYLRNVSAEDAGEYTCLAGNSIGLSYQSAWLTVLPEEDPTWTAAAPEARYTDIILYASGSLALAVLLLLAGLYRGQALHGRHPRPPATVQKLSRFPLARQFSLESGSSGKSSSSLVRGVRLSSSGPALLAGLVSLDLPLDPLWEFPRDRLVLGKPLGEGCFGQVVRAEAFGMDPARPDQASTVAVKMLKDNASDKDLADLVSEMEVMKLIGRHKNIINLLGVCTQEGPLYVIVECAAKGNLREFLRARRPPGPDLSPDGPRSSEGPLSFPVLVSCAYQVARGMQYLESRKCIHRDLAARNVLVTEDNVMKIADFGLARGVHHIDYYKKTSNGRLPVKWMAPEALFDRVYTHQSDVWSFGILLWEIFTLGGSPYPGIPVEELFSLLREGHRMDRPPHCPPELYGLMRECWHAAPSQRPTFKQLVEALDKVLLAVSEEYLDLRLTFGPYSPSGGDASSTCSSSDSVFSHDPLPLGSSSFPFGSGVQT
Summary of the method: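 In vitro ATP-site competition binding assay, part of profiling against a diverse panel of 128 kinases. Each compound was tested at a single concentration of 10 µM. Kinome selectivity was summarized as S15 selectivity scores.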

[9] = biological target: Ribosomal protein S6 kinase alpha-4 (Homo sapiens) (UniProt O75676); assay: Competitive binding affinity to RPS6KA4 kinase domain 2 (unknown origin) at 10 uM in presence of ATP relative to control
Chain of Ribosomal protein S6 kinase alpha-4 (Homo sapiens) (O75676 whole entry, looked up, the tested form may be a part): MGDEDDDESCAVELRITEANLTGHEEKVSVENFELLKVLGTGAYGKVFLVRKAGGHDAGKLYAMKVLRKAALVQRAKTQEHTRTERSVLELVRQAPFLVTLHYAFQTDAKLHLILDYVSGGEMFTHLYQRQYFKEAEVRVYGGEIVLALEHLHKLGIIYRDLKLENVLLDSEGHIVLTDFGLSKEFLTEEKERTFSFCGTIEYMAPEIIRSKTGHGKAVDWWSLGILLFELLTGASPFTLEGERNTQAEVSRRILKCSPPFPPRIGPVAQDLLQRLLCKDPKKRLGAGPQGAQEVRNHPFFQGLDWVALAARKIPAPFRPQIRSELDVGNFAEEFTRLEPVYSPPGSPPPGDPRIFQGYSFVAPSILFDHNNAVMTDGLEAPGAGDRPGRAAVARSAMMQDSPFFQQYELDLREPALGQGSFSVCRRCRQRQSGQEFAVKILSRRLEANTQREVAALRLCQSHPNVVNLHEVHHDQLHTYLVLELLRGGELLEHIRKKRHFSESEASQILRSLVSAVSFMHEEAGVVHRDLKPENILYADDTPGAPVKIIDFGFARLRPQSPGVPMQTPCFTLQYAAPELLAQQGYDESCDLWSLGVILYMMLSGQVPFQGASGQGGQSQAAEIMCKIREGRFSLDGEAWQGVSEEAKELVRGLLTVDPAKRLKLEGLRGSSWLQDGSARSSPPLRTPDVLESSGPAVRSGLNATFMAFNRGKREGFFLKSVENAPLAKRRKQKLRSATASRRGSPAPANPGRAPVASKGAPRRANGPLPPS

[10] = biological target: Activin receptor type-2A (Homo sapiens) (UniProt P27037); assay: Competitive binding affinity to ACVR2A (unknown origin) at 10 uM in presence of ATP relative to control
Chain of Activin receptor type-2A (Homo sapiens) (P27037 whole entry): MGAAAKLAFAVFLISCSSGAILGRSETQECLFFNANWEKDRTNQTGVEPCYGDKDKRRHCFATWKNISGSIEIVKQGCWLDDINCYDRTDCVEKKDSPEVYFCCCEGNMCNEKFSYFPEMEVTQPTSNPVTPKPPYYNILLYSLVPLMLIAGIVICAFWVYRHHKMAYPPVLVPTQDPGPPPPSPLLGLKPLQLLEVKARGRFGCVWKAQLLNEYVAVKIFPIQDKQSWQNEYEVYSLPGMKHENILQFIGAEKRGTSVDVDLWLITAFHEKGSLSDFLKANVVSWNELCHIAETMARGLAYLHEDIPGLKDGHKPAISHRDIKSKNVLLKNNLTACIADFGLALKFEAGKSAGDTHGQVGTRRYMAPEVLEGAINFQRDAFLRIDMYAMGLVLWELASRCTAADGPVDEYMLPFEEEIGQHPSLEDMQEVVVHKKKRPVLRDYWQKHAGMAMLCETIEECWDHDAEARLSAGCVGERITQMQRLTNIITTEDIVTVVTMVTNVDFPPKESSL

Chain of SRSF protein kinase 1 (Homo sapiens) (Q96SB4 whole entry): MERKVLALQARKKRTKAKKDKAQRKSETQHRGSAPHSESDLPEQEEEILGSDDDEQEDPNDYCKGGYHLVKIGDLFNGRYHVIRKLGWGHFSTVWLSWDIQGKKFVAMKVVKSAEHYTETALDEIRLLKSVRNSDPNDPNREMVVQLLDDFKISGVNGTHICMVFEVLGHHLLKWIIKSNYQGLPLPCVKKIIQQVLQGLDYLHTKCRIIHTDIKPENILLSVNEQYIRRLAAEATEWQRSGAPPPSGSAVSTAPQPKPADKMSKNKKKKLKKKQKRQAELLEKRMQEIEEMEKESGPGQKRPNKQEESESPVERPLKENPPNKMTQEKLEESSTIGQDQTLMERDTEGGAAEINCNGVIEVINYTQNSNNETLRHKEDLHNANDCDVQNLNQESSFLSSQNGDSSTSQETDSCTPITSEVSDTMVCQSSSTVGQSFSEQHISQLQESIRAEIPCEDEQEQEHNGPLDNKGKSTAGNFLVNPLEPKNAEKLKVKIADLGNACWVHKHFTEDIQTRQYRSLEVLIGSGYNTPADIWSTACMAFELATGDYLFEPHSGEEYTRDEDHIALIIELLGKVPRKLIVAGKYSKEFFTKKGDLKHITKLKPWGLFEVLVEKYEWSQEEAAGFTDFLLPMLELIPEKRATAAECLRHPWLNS

| Compound | inhibition [1] | inhibition [2] | inhibition [3] | inhibition [4] | inhibition [5] | inhibition [6] | inhibition [7] | inhibition [8] | inhibition [9] | inhibition [10] |
| --- | --- | --- | --- | --- | --- | --- | --- | --- | --- | --- |
| O[C@H]1CC[C@H](Nc2nccc(-n3ccc4ccccc43)n2)CC1 | < 50% | 98% | 95% | < 50% | < 50% | < 50% | < 50% | < 50% | < 50% | < 50% |
| CS(=O)(=O)CCCOc1cccc2c1ccn2-c1ccnc(N[C@H]2CC[C@H](C(=O)N3CCC(O)CC3)CC2)n1 | – | > 85% | – | – | – | – | – | – | – | – |
| O[C@H]1CC[C@H](Nc2nccc(-c3n[nH]c4ccccc34)n2)CC1 | 100% | – | – | 94% | – | – | – | < 50% | – | < 50% |

Other lines, results leading:

| inhibition [1] | inhibition [2] | inhibition [3] | inhibition [4] | inhibition [5] | inhibition [6] | inhibition [7] | inhibition [8] | inhibition [9] | inhibition [10] | Compound |
| --- | --- | --- | --- | --- | --- | --- | --- | --- | --- | --- |
| < 50% | 96% | 100% | 74% | < 50% | < 50% | < 50% | < 50% | < 50% | < 50% | O[C@H]1CC[C@H](Nc2nccc(-n3ncc4ccccc43)n2)CC1 |
| < 50% | 97% | 100% | 94% | < 50% | < 50% | < 50% | < 50% | 94% | < 50% | O[C@H]1CC[C@H](Nc2nccc(-n3nnc4ccccc43)n2)CC1 |
